Test results: ChEMBL document CHEMBL3272325, “Structure-activity relationships of dimeric Catharanthus alkaloids. 1. Deacetylvinblastine amide (vindesine) sulfate” (J Med Chem, 1978)

Key:
[1] = Antitumor activity against mouse Ridgeway osteogenic sarcoma cells allografted in mouse at 1 to 2 mg/kg/day, ip; type: functional; conditions: route intraperitoneal
Method in brief: (§1)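 Sulfate salts given ip on days 1-9 against ROS and GLS in mice; tumor growth scored as percent inhibition versus controls (+++ = 75-100%, ++ = 50-75%, ± = under 25%).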

[2] = Antitumor activity against mouse Gardner lymphosarcoma cell allografted in mouse at 1.0 to 2.0 mg/kg/day, ip; type: functional; conditions: route intraperitoneal; method in brief: as §1

CC[C@]1(O)C[C@@H]2C[C@H](c3cc4c(cc3OC)N(C)[C@H]3[C@@](O)(C(=O)NN)[C@H](O)[C@]5(CC)C=CCN6CC[C@]43[C@@H]65)c3[nH]c4ccccc4c3CCN(C2)C1
TGI [1]: <25%
TGI [2]: <25%
